The results in this text go back to the M2OR odorant receptor database.

Each structure is given as a SMILES string.

Details in all cases: stereoisomer not certain
The target in one experiment is T1, UniProt Q8VGZ2.
T1 sequence (whole entry): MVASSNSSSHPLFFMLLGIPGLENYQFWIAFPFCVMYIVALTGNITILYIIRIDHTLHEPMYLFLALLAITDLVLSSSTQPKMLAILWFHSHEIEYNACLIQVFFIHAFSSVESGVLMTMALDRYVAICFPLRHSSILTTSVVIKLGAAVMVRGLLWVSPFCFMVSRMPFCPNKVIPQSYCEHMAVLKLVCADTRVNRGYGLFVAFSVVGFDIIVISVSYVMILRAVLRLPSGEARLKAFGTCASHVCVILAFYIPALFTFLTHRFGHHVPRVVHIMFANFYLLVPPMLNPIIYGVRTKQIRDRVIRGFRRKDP
Put shortly:
(§1)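 Transient luciferase assays in mammalian cell lines were common, though methods varied by source. The values come from published papers and their supplementary material, with extra details from the original authors when needed. Responsive refers to a measured signal the original authors judged statistically different from baseline, and non-responsive (inactive) to the remainder.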

The next experiment deals with T2, UniProt Q8VGZ7.
T2 sequence (whole entry): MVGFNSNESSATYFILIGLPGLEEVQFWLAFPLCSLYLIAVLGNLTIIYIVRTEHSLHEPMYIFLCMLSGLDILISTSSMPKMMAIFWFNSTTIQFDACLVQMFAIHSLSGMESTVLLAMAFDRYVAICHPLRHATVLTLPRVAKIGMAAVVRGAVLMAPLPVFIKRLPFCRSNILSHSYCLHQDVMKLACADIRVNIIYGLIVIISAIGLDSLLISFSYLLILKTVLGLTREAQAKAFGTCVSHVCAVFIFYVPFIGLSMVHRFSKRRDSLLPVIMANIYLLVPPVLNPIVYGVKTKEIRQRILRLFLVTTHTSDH
In a few lines:
as §1

The target in another experiment is T3, UniProt Q8VH16.
T3 sequence (whole entry): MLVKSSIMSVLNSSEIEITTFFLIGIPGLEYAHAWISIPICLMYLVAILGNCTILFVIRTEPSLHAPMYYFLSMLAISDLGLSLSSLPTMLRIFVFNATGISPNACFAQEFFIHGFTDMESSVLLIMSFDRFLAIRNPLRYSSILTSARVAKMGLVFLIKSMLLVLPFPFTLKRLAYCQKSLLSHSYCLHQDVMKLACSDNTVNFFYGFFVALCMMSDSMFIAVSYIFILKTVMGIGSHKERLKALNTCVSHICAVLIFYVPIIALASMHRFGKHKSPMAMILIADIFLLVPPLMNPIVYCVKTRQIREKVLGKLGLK
Put shortly:
as §1

The target in the next experiment is T4, UniProt Q8VH20.
T4 sequence (whole entry): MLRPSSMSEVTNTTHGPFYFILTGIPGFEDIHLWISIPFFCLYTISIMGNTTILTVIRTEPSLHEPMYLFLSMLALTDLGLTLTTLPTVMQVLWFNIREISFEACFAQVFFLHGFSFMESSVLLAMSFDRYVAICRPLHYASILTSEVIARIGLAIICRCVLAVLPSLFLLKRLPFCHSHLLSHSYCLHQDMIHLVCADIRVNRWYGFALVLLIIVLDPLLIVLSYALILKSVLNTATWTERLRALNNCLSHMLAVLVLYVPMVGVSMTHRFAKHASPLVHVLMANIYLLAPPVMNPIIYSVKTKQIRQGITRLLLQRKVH
Put shortly: as §1

The target of the next experiment is T5, UniProt Q8VH21.
T5 sequence (whole entry): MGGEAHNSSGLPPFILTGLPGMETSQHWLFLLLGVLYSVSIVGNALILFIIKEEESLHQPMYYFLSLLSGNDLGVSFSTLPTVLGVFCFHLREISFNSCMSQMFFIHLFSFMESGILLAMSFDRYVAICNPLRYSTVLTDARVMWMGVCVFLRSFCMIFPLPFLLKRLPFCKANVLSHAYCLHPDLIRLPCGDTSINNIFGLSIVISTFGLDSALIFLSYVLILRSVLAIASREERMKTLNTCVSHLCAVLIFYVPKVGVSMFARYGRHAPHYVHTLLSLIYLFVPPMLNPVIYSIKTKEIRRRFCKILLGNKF
In a few lines:
as §1

In a further experiment the target is T6, UniProt Q924H8.
T6 sequence (whole entry): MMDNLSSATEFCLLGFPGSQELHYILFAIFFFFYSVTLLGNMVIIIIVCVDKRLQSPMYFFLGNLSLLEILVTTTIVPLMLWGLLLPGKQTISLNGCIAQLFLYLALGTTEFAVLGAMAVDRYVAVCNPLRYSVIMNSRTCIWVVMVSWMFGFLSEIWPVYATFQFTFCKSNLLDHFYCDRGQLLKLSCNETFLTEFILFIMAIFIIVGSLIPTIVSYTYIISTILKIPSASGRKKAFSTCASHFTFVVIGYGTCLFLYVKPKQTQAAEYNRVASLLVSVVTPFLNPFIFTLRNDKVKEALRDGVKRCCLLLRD
In a few lines:
as §1

The next experiment addresses T7, UniProt Q8VGX8.
T7 sequence (whole entry): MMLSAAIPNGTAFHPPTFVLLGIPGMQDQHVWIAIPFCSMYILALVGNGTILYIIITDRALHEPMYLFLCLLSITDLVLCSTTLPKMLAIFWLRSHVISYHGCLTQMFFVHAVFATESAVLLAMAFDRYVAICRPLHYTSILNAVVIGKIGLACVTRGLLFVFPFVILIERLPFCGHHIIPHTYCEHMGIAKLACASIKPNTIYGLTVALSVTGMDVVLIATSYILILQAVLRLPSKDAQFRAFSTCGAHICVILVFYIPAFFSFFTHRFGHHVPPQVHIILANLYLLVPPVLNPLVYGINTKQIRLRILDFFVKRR
In a few lines: as §1

For another experiment, the target named is T8, UniProt Q8VGY6.
T8 sequence (whole entry): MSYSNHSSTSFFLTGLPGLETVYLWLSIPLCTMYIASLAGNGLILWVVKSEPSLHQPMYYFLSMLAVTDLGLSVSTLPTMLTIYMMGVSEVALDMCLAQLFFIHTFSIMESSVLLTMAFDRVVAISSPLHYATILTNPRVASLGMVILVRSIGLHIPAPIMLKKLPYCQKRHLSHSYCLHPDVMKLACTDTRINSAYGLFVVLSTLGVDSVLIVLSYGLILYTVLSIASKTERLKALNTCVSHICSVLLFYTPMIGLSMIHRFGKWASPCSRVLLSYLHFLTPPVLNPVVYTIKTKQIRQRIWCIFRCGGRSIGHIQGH
Put shortly: as §1

In the next experiment the target is T9, UniProt Q8VH10.
T9 sequence (whole entry): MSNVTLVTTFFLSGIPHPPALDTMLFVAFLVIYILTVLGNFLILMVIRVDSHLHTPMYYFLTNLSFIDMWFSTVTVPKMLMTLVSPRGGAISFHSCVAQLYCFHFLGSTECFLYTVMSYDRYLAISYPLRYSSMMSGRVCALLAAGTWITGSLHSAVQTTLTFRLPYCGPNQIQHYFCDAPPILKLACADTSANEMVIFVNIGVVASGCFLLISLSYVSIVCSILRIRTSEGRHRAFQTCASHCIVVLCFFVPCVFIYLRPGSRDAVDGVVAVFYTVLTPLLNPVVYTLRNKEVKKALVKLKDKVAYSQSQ
In a few lines: as §1

The next experiment has as its target T10, UniProt Q8VH18.
T10 sequence (whole entry): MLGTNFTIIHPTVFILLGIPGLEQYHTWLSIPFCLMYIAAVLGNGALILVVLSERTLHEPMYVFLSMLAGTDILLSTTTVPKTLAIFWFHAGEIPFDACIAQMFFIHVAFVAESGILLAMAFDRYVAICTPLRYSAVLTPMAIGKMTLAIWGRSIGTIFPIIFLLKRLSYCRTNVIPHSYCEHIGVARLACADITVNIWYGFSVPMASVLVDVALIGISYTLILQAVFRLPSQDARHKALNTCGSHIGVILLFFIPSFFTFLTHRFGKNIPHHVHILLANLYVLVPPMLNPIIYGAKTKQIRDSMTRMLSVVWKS
Put shortly:
as §1

The target of another experiment is T11, UniProt Q924X8.
T11 sequence (whole entry): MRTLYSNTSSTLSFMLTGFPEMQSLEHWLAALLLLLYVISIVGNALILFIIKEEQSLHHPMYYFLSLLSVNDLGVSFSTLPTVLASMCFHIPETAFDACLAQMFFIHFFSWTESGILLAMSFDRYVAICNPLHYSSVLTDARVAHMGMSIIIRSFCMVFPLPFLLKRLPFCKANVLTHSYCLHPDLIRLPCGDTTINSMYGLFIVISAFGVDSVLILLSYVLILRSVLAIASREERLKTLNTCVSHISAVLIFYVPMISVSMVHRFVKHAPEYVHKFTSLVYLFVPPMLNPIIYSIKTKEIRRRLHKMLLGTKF
Put shortly: as §1

The next experiment deals with T12, UniProt Q99NH4.
T12 sequence (whole entry): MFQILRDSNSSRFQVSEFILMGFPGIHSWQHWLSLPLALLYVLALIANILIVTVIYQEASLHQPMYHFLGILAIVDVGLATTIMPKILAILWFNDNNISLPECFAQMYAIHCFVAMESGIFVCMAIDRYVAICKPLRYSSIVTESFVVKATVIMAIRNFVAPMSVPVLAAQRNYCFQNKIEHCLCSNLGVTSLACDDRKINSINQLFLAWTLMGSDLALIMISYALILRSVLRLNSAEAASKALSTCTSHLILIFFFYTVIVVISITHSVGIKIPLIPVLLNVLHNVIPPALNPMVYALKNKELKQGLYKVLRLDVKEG
Put shortly:
as §1

A further experiment deals with T13, UniProt Q9EPN9.
T13 sequence (whole entry): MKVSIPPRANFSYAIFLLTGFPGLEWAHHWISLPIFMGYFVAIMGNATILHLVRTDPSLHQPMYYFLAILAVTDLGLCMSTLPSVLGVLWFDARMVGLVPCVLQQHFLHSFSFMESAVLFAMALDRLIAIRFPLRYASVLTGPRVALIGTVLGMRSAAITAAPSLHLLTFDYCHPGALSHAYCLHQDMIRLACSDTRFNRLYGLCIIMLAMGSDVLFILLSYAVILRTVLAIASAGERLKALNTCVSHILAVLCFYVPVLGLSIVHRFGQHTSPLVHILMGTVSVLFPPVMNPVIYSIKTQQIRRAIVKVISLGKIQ
In a few lines: as §1

The target in the next experiment is UniProt Q9R0K2. Put shortly: as §1
Sequence of UniProt Q9R0K2 (Q9R0K2 as listed by the source): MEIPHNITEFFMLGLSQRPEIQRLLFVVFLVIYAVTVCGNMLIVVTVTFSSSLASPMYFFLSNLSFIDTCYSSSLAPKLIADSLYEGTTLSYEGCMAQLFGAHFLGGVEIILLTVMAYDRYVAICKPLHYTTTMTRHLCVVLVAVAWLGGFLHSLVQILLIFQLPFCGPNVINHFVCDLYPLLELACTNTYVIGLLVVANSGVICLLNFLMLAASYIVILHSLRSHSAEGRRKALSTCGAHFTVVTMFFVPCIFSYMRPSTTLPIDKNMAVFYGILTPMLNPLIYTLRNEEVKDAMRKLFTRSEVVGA
For a further experiment, the target named is T14, UniProt Q9WU86.
T14 sequence (whole entry): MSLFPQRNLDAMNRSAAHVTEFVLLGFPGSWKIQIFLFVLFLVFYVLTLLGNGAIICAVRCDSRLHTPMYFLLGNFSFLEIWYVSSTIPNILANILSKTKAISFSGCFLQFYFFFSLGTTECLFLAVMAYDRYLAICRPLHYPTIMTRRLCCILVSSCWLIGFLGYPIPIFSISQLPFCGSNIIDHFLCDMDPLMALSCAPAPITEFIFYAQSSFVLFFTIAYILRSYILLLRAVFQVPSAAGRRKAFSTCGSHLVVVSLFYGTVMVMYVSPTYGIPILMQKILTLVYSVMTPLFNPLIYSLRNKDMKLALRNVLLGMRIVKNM
In a few lines: as §1

A further experiment concerns the target T15, UniProt Q9WU94.
T15 sequence (whole entry): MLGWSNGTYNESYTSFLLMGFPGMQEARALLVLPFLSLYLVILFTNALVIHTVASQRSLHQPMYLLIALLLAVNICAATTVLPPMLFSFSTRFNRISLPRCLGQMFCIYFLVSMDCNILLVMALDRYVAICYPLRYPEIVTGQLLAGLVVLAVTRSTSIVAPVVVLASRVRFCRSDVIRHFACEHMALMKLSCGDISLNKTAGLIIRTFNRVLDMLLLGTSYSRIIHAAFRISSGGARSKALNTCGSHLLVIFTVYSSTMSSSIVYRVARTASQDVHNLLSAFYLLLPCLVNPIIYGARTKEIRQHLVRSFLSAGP
Put shortly:
as §1

A further experiment deals with T16, UniProt Q9WVD7.
T16 sequence (whole entry): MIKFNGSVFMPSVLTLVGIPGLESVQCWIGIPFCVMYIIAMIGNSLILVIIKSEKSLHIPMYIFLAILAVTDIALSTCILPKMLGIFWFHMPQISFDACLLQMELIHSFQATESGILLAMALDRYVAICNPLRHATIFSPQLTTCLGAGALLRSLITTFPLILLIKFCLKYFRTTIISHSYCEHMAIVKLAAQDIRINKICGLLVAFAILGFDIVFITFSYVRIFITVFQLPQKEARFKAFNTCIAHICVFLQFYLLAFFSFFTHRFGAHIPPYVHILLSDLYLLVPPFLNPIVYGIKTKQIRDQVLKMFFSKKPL
Put shortly:
as §1
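Note: active if original authors judged signal statistically different from baseline.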

`CC=C(C)C=O`: the “odorant receptor agonist call” value with UniProt Q8VGZ2, in the experiment with UniProt Q8VGZ7, with UniProt Q8VH16, with UniProt Q8VH20 and with UniProt Q924H8 was “inactive” in each case. The “odorant receptor agonist call” value with UniProt Q8VH21 is “active”.
Take `CCCCCCCC(=O)[O-].[H+]`: the “odorant receptor agonist call” value in the experiment with UniProt Q8VGX8, in the experiment with UniProt Q8VGZ2, with UniProt Q8VH18, with UniProt Q8VH20, with UniProt Q99NH4 and with UniProt Q9WVD7 was “active” throughout. In addition, the “odorant receptor agonist call” value in the experiment with UniProt Q8VGY6, with UniProt Q8VGZ7, with UniProt Q8VH10, in the experiment with UniProt Q924X8, with UniProt Q9EPN9 and with UniProt Q9R0K2 was “inactive” throughout. The “odorant receptor agonist call” value with UniProt Q9WU86 and in the experiment with UniProt Q9WU94 was “inactive” in each case.
Regarding `CCCC(C)=O`, the “odorant receptor agonist call” value with UniProt Q8VGX8, in the experiment with UniProt Q8VGY6, in the experiment with UniProt Q8VGZ2, with UniProt Q8VGZ7, in the experiment with UniProt Q8VH10 and with UniProt Q8VH18 was “inactive” each time. Further, the “odorant receptor agonist call” value in the experiment with UniProt Q8VH20, in the experiment with UniProt Q9EPN9, with UniProt Q9R0K2, with UniProt Q9WU86 and with UniProt Q9WU94 was “inactive” in each case.
